Reference: ChEMBL document CHEMBL5356984 (RSC Med Chem, 2023)
Calls of active or inactive are those of the source. No cut-off for these calls is given here.

Key:
[1] = Metabolic stability in simulated gastric fluid; type: ADME; details: simulated gi fluid
[2] = Thermal stability of compound in boiling toluene at 120 degreeC at 1 mg/ml measured for 12 to 24 hrs by HPLC analysis; type: physicochemical; details: time 12-24 hrs
In short: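 Compound at 1 mg mL−1 was heated in distilled boiling toluene at 120 °C for 0–24 h. Remaining percentage was measured by HPLC on a C18 column (5 µm, 4.6 × 250 mm) with MeOH/H2O gradients: 70→100% or 45→100% MeOH over 2–15 min, held at 100% to 20 min, then re-equilibrated.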

SK-BR-3 [3] = assay: Induction of apoptosis in human SK-BR-3 cells assessed as increase in cleaved pro-caspase-9 level at 10 to 20 uM incubated for 48 hrs by Western blot analysis; type: functional, cell-based; details: dose 10-20 µM
In short: (§1)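 Cells exposed 48 h (DMSO vehicle control); trypsinized, lysed in RIPA with phosphatase/protease inhibitors; 20 μg protein on SDS-PAGE, blotted, blocked 5% milk 1 h; primary antibodies 1:1000 overnight at 4 °C, GAPDH 1:10000 as loading control; HRP secondary 1:1000–1:5000; ECL detection.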

SK-BR-3 [4] = assay: Induction of apoptosis in human SK-BR-3 cells assessed as increase in cleaved PARP level at 10 to 20 uM incubated for 48 hrs by Western blot analysis; type: functional, cell-based; details: dose 10-20 µM; in short: as §1
SK-BR-3 [5] = assay: Induction of apoptosis in human SK-BR-3 cells assessed as increase in cleaved pro-caspase-3 level at 10 to 20 uM incubated for 48 hrs by Western blot analysis; type: functional, cell-based; details: dose 10-20 µM; in short: as §1
MCF7 [6] = assay: Induction of apoptosis in human MCF7 cells assessed as increase in cleaved PARP level at 10 to 20 uM incubated for 48 hrs by Western blot analysis; type: functional, cell-based; details: dose 10-20 µM; in short: as §1
MCF7 [7] = assay: Induction of apoptosis in human MCF7 cells assessed as increase in cleaved pro-caspase-8 level at 10 to 20 uM incubated for 48 hrs by Western blot analysis; type: functional, cell-based; details: dose 10-20 µM; in short: as §1
SK-BR-3 [8] = assay: Induction of apoptosis in human SK-BR-3 cells assessed as necrotic cells at 20 uM incubated for 36 hrs by Annexin V/PI staining based flow cytometry (reference value: 1.89 %); type: functional
SK-BR-3 [9] = assay: Induction of apoptosis in human SK-BR-3 cells assessed as late apoptotic cells at 20 uM incubated for 36 hrs by Annexin V/PI staining based flow cytometry (reference value: 4.95 %); type: functional
SK-BR-3 [10] = assay: Induction of apoptosis in human SK-BR-3 cells assessed as viable cells at 20 uM incubated for 36 hrs by Annexin V/PI staining based flow cytometry (reference value: 90.4 %); type: functional; details: read-out: Activity
SK-BR-3 [11] = assay: Induction of apoptosis in human SK-BR-3 cells assessed as necrotic cells at 10 uM incubated for 36 hrs by Annexin V/PI staining based flow cytometry (reference value: 1.89 %); type: functional
SK-BR-3 [12] = assay: Induction of apoptosis in human SK-BR-3 cells assessed as early apoptotic cells at 10 uM incubated for 36 hrs by Annexin V/PI staining based flow cytometry (reference value: 2.73 %); type: functional
SK-BR-3 [13] = assay: Induction of apoptosis in human SK-BR-3 cells assessed as viable cells at 10 uM incubated for 36 hrs by Annexin V/PI staining based flow cytometry (reference value: 90.4 %); type: functional; details: read-out: Activity
MCF7 [14] = assay: Induction of apoptosis in human MCF7 cells assessed as late apoptotic cells at 20 uM incubated for 36 hrs by Annexin V/PI staining based flow cytometry (reference value: 6.02 %); type: functional
MCF7 [15] = assay: Induction of apoptosis in human MCF7 cells assessed as viable cells at 20 uM incubated for 36 hrs by Annexin V/PI staining based flow cytometry (reference value: 90.5 %); type: functional; details: read-out: Activity
MCF7 [16] = assay: Induction of apoptosis in human MCF7 cells assessed as early apoptotic cells at 10 uM incubated for 36 hrs by Annexin V/PI staining based flow cytometry (reference value: 1.13 %); type: functional
MCF7 [17] = assay: Induction of apoptosis in human MCF7 cells assessed as late apoptotic cells at 10 uM incubated for 36 hrs by Annexin V/PI staining based flow cytometry (reference value: 6.02 %); type: functional
MCF7 [18] = assay: Induction of apoptosis in human MCF7 cells assessed as necrotic cells at 5 uM incubated for 36 hrs by Annexin V/PI staining based flow cytometry (reference value: 2.30 %); type: functional
MCF7 [19] = assay: Induction of apoptosis in human MCF7 cells assessed as early apoptotic cells at 5 uM incubated for 36 hrs by Annexin V/PI staining based flow cytometry (reference value: 1.13 %); type: functional
MCF7 [20] = assay: Antiproliferative activity against human MCF7 cells assessed as inhibition of cell viability measured after 48 hrs by MTT assay; type: functional, cell-based; details: MCF7, 48 h
In short: (§2)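 MTT cell viability read-out; IC50 obtained by non-linear regression of concentration–response data; values are mean ± SD of three independent experiments.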

BT-474 = assay: Antiproliferative activity against human BT-474 cells assessed as inhibition of cell viability measured after 48 hrs by MTT assay; type: functional, cell-based; details: BT-474, 48 h; in short: as §2
MCF7 [21] = assay: Effect on AKT level in human MCF7 cells at 5 to 20 uM incubated for 48 hrs by Western blot analysis; type: functional, cell-based; details: dose 5-20 µM; in short: as §1
Heat shock protein HSP90 [22] = biological target: T1, Heat shock protein HSP90 (Homo sapiens, UniProt P07900+P08238); assay: Inhibition of HSP90 in human SK-BR-3 cells assessed as decrease in HER2 level at 5 to 20 uM incubated for 48 hrs by Western blot analysis; type: cell-based; details: dose 5-20 µM
In short: (§3)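 MCF-7 or SKBr3 cells were exposed for 48 h, then trypsinised, PBS-washed and lysed in RIPA buffer with phosphatase and protease inhibitors. Cleared lysate (14 000 rpm, 4 °C, 15 min) was BCA-quantified, and 20 µg protein was run on SDS-PAGE and blotted. Blots were blocked in 5% milk, incubated with primary antibodies (1:1000) overnight at 4 °C, then HRP secondary, and developed by ECL. GAPDH (1:10000) was the loading control.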

Heat shock protein HSP90 [23] = biological target: T1, Heat shock protein HSP90; assay: Inhibition of HSP90 in human SK-BR-3 cells assessed as decrease in phosphorylated AKT level at 5 to 20 uM incubated for 48 hrs by Western blot analysis; type: cell-based; details: dose 5-20 µM; in short: as §3
Heat shock protein HSP90 [24] = biological target: T1, Heat shock protein HSP90; assay: Inhibition of HSP90 in human SK-BR-3 cells assessed as decrease in CDK4 level at 5 to 20 uM incubated for 48 hrs by Western blot analysis; type: cell-based; details: dose 5-20 µM; in short: as §3
Heat shock protein HSP90 [25] = biological target: T1, Heat shock protein HSP90; assay: Inhibition of HSP90 (unknown origin) at C-terminal by AlphaScreen assay; type: protein assay
In short: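 Modified AlphaScreen system measuring disruption of Cyp40 binding to recombinant HSP90 C-terminal domain; IC50 from two independent experiments.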

MCF7 [26] = assay: Effect on HSP70 level in human MCF7 cells at 5 to 20 uM incubated for 48 hrs by Western blot analysis; type: functional, cell-based; details: dose 5-20 µM; in short: as §1
SK-BR-3 [27] = assay: Effect on HSP70 level in human SK-BR-3 cells at 10 uM incubated for 36 hrs by DAPI staining based immunofluorescence analysis; type: functional, cell-based
In short: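 Cells treated 36 h with DMSO vehicle control, then fixed with 4% paraformaldehyde 15 min, permeabilized with 0.2% Triton X-100 5 min, blocked with 3% BSA 15 min; primary antibody then fluorescent secondary antibody, each 1 h at room temperature; HSP70 green, HSF-1 red, nuclei DAPI; imaged by fluorescence microscopy.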

## CN1CCN(/C=C/C(=O)/C=C/c2cccc(O[Si](C)(C)C(C)(C)C)c2)CC1
[1]
  Stability: Unstable
[2]
  Stability: Unstable
SK-BR-3 [3]
  Activity: Active
SK-BR-3 [4]
  Activity: Active
SK-BR-3 [5]
  Activity: Active
MCF7 [6]
  Activity: Active
MCF7 [7]
  Activity: Active
SK-BR-3 [8]
  Activity: 3.13%
SK-BR-3 [9]
  Activity: 30.7%
SK-BR-3 [10]
  viability at 20 µM: 18.5%
SK-BR-3 [11]
  Activity: 1.7%
SK-BR-3 [12]
  Activity: 3.01%
SK-BR-3 [13]
  viability at 10 µM: 86.9%
MCF7 [14]
  Activity: 28.4%
MCF7 [15]
  viability at 20 µM: 51.7%
MCF7 [16]
  Activity: 2.6%
MCF7 [17]
  Activity: 21.7%
MCF7 [18]
  Activity: 8.45%
MCF7 [19]
  Activity: 1.58%
MCF7 [20]
  IC50: 7.85 µM
BT-474
  IC50: 9.06 µM
MCF7 [21]
  Activity: inactive
Heat shock protein HSP90 [22]
  inhibition: Active
Heat shock protein HSP90 [23]
  inhibition: Active
Heat shock protein HSP90 [24]
  inhibition: Active
Heat shock protein HSP90 [25]
  IC50: 53.94 µM
MCF7 [26]
  Activity: inactive
SK-BR-3 [27]
  Activity: inactive
